Key:
[1] = target: HIV-1 RT DNA-dependent DNA polymerase activity (Human immunodeficiency virus type 1 group M subtype B, UniProt P03366); experiment: DNA-dependent DNA polymerase assay; format: biochemical; conditions: read-out: inhibition of DNA-dependent DNA polymerase activity
HIV-1RF isolate = experiment: in vitro; format: cell-based
[2] = tested on: selectively-mutated p51 thumb α-helix I variants (Lys275 – Arg286) of HIV-1 RT; format: biochemical; conditions: Supplementary Table S1
Method in brief: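 Reconstituted p66/p51 RT with p51 thumb mutations (150 - 800 ng), pre-mixed with test compound in DMSO; 18-nt 3′-fluorescein RNA/5′-dabsyl DNA hybrid (250 nM final) added to start. […] Triplicates.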

CCCCc1c(C)sc2nc(-c3ccc(O)c(O)c3)[nH]c(=O)c12 [Compound 25]
inhibition at 50 µM [1]: > 60%

O=c1[nH]c(-c2ccc(O)c(O)c2)nc2sc3c(c12)CCCC3 [Compound 28]
inhibition at 50 µM [1]: > 60% | protection from HIV infection (HIV-1RF isolate; HIV-1RF in CEM-SS cells): failed to elicit protection from HIV infection

O=c1[nH]c(-c2ccc(O)c(O)c2)nc2sc3c(c12)CCCCCC3 [Compound 30]
inhibition at 50 µM [1]: > 60%

Cc1sc2nc(-c3ccc(O)c(O)c3)[nH]c(=O)c2c1C [Compound 9]
sensitivity of the entire panel of p51 thumb α-helix I variants [2]: uniformly sensitive

CCCc1c(C)sc2nc(-c3ccc(O)c(O)c3)[nH]c(=O)c12 [Compound 24]
selectivity ratio (HIV-1RF isolate; human, sr, selectivity ratio, i.e., CC50/EC50, CC50/EC50): ~6
